The values that follow come from the RNAGym collection of RNA variant scans (doi:10.1126/science.aae0568).

First the molecules themselves.
B1: tRNA (parent)
chain: GUUCCGUUGGCGUAAUGGUAACGCGUCUCCCUCCUAAGGAGAAGACUGCGGGUUCGAGUCCCGUACGGAACG

Variants at the floor of the assay were thinned out.

The variants in this series derive from B1. Nature of the series: yeast fitness relative to wild type (ratio to wild type); higher = fitter; tRNA-Arg(CCU), competitive growth, 37 C, YPD. An outline of the steps:
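Variants of the tRNA-Arg(CCU) gene were chemically synthesised with a 3% per-site mutation rate across 69 sites and placed at the native genomic locus in Saccharomyces cerevisiae. Six parallel replicates of the pooled strains were competed in YPD at 37°C for 24 hours, and gene amplicons from the start and end populations were read by 100-nucleotide paired-end sequencing. Darwinian fitness relative to wild type was derived from changes in genotype frequencies. Genotypes required ≥ 100 starting reads, and estimates < 0.5 were set to 0.5.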
In the case of C11A C27G G68A, the yeast fitness is ≤ 0.5.

Turning to G10C U26C C55U, the yeast fitness is 0.507.

Regarding G10U A20C C34A U53A U54G, the yeast fitness is ≤ 0.5.

For the variant C11A C22U G44C C60U A69G, the yeast fitness amounted to 0.597.

As for C11A A43G U47C A65C, the yeast fitness is ≤ 0.5.

G10C U35A A37U A43G: the yeast fitness was ≤ 0.5.

With C11A A42G A43U C46U C62U, the yeast fitness is 0.582.

C11A C34G U59G: the yeast fitness was ≤ 0.5.

As for C11A G12A A20C C29U, the yeast fitness is ≤ 0.5.

Regarding C11A C24U G38C, the yeast fitness is ≤ 0.5.

Turning to G10C U47A A57C, the yeast fitness is ≤ 0.5.

Consider C11A C31U, for which the yeast fitness was determined as 0.664.

With C11A C31A, the yeast fitness is 0.524.

Regarding C11A C27G U59A, the yeast fitness was ≤ 0.5.

For C11A C31A C66G A69U, the yeast fitness is ≤ 0.5.

With C11A C27U G44U U64G A65G, the yeast fitness worked out at 0.593.

In the case of C11A C24U U32G A40U U64G, the yeast fitness is ≤ 0.5.

On to C11A C27G U35A A43U U54C A65G G68A, for which the yeast fitness is ≤ 0.5.

As for C11A C24U G56A G67C A70G, the yeast fitness was ≤ 0.5.

Consider C11A C22U C24G C30G, for which the yeast fitness was ≤ 0.5.

For C11A A37U U54C, the yeast fitness was 0.678.

As for C11A C31G A70U, the yeast fitness was ≤ 0.5.

With C11A C29A G56A C66G, the yeast fitness was ≤ 0.5.

For C11A C30U C49A, the yeast fitness is ≤ 0.5.

C11A A15C C24A C27A G41C G56A: the yeast fitness is 0.542.

For the variant C11A A20C C29U U47C A70U, the yeast fitness is ≤ 0.5.

As to G10U G17A C24A C61G, the yeast fitness is ≤ 0.5.

For the variant C11A A45U C55U G68U, the yeast fitness was ≤ 0.5.

C11A C29G A57G C66A: the yeast fitness is ≤ 0.5.

Regarding C11A A20U U28A C60G, the yeast fitness is 0.521.

As to C11A A20G C62A G67A, the yeast fitness is ≤ 0.5.

Consider C11A G12A G48A G50A, for which the yeast fitness is ≤ 0.5.

For the variant C11A G12C, the yeast fitness turned out to be 0.612.

Take C11A G17A U35G U59C: the yeast fitness stood at 0.568.

Turning to G10U C11G C24U C34U C46A, the yeast fitness was ≤ 0.5.

Take C11A G25A G58C A65G: the yeast fitness came out at 0.568.

Regarding C11A A21C C55U, the yeast fitness is ≤ 0.5.

Regarding C11A A43U C46U U47G A70U, the yeast fitness was ≤ 0.5.

C11A C24U U32A U35C C55G: the yeast fitness was ≤ 0.5.

With C11A A45G U53G, the yeast fitness is ≤ 0.5.

As for C11A A21G C34U A37G G58A, the yeast fitness was ≤ 0.5.

On to C11A C27G, for which the yeast fitness is 0.589.

Take C11A C31U C62A: the yeast fitness is ≤ 0.5.

For C11A C31U C62U, the yeast fitness came out at 0.544.

As for C11A A15C C24G G58A, the yeast fitness was ≤ 0.5.

Take C11A C24G C30G C55G: the yeast fitness is ≤ 0.5.

As for C11A G18C C27G, the yeast fitness was 0.64.

For the variant C11A A21U C30A A45U C49U C55U, the yeast fitness is ≤ 0.5.

C11A C31U A65U: the yeast fitness is ≤ 0.5.

For C11A A14U C30U C33A A36U A57G, the yeast fitness is ≤ 0.5.

On to C11A C31G C60U, for which the yeast fitness is ≤ 0.5.

For C11A A21C G51C U59G, the yeast fitness is ≤ 0.5.

C11A A43U C46U U47G: the yeast fitness is 0.565.

Consider C11A C49G, for which the yeast fitness worked out at 0.782.

For the variant C11A C49U, the yeast fitness came out at 0.658.

As to C11A A14U U59C C62U, the yeast fitness was ≤ 0.5.

C11A A21C C30U: the yeast fitness is 0.678.

For C11A A15G A20G C24U A37C G50A G67C, the yeast fitness was ≤ 0.5.

Consider C11A A15G C49U C66U, for which the yeast fitness is ≤ 0.5.

For the variant C11A C33U A43U G67A, the yeast fitness was ≤ 0.5.

For the variant C11A C31A C61A, the yeast fitness was 0.563.

As to G10C U32A C61G A70U, the yeast fitness is ≤ 0.5.

For the variant C11A A36C A43G G50C, the yeast fitness was ≤ 0.5.

Consider C11A C61G A65C, for which the yeast fitness was 0.567.

Turning to C11A C27A C33G A42C C66U, the yeast fitness is ≤ 0.5.

Take C11A C62A A70U: the yeast fitness was ≤ 0.5.

With C11A C22G G48C, the yeast fitness is 0.535.

C11A A20G C62A: the yeast fitness is 0.605.

With C11A C34G A43G C46G, the yeast fitness was 0.708.

Consider C11A C34A G58C, for which the yeast fitness is ≤ 0.5.

With C11A C24A A36G G48A, the yeast fitness is ≤ 0.5.

C11A C33G A43C G68A A70G: the yeast fitness was ≤ 0.5.

As to G10C U26A, the yeast fitness was found to be 0.71.

As for C11A A20U C30G A45C G48A, the yeast fitness is ≤ 0.5.

Turning to G10C U64C, the yeast fitness turned out to be 0.618.

C11A G18A C31U A69C: the yeast fitness came to 0.605.

For the variant C11A C29A U32C C66U, the yeast fitness is ≤ 0.5.

On to G10C U26A C49U C55G C60G, for which the yeast fitness is ≤ 0.5.

For C11A C34G A65U, the yeast fitness is ≤ 0.5.

As for C11A A14U C30G, the yeast fitness is ≤ 0.5.

Turning to G10U A14U G44C, the yeast fitness is 0.646.

In the case of C11A C31U G56A G58C, the yeast fitness was 0.595.

Turning to C11A C30U A43C G67U, the yeast fitness was ≤ 0.5.

In the case of C11A G18C, the yeast fitness was ≤ 0.5.

Consider C11A C30A G52C A65G, for which the yeast fitness was ≤ 0.5.

As to C11A G18A A36G A42C, the yeast fitness came to 0.711.

For the variant C11A C24G C34G, the yeast fitness is ≤ 0.5.

Turning to G10C U54A, the yeast fitness is ≤ 0.5.

For the variant G10C U54G, the yeast fitness was ≤ 0.5.

For the variant C11A C22G C49G G68C A69C, the yeast fitness was ≤ 0.5.

With C11A G17A C62U C66U, the yeast fitness is ≤ 0.5.

As for G10C U32A G38C U64C, the yeast fitness was ≤ 0.5.

On to C11A A21U A43U, for which the yeast fitness is ≤ 0.5.

Take C11A C33G: the yeast fitness worked out at 0.654.

Turning to C11A C33U, the yeast fitness amounted to 0.533.

With C11A C29A A57G A65C, the yeast fitness is ≤ 0.5.

As to G10C U19C A65G A70C, the yeast fitness is ≤ 0.5.

With C11A A14U C24U C34G U35A A36C C61A, the yeast fitness was ≤ 0.5.

C11A A20G U59G: the yeast fitness was ≤ 0.5.

In the case of C11A A20G C62U C66A, the yeast fitness is ≤ 0.5.

On to G10C U26A A43G C60U C62U A70C, for which the yeast fitness was ≤ 0.5.

Regarding G10C U32C C33A A45U, the yeast fitness is ≤ 0.5.

On to C11A A20G G39A G51A U53A G63C, for which the yeast fitness is 0.545.

C11A C62A A65C: the yeast fitness was ≤ 0.5.

As to C11A A43G G50C, the yeast fitness is ≤ 0.5.

Turning to C11A A21U G41A, the yeast fitness is ≤ 0.5.

With G10U C27G G39A G67A, the yeast fitness is ≤ 0.5.

Consider C11A C30G C31U U32C G52A, for which the yeast fitness stood at 0.566.

With C11A C27U C61G, the yeast fitness is ≤ 0.5.

For C11A A21C A37C A40C A69C, the yeast fitness is ≤ 0.5.

Consider C11A C49A C61G, for which the yeast fitness was determined as 0.53.

Consider C11A C27G U32C C33U C62U A65G, for which the yeast fitness was ≤ 0.5.

Turning to C11A C62G A69U, the yeast fitness was ≤ 0.5.

As to C11A A14G, the yeast fitness worked out at 0.628.

As to C11A A15U C34A G39C A40C G56C C61G C62G G68C, the yeast fitness is ≤ 0.5.

For C11A C22G C33U C34A G41A A65G, the yeast fitness is 0.527.

With C11A C33U C49U C61U, the yeast fitness is ≤ 0.5.

Consider C11A A36U C61U A65U, for which the yeast fitness was ≤ 0.5.

Regarding C11A A57G C66U, the yeast fitness was ≤ 0.5.

For C11A A14U A21C C46U U53C A65G, the yeast fitness stood at 0.575.

On to G10U U32A G38C U64C, for which the yeast fitness was ≤ 0.5.

In the case of C11A A21G C34U A37G G52C A57U A69U, the yeast fitness was ≤ 0.5.

Take C11A G12C U53G A65U: the yeast fitness was ≤ 0.5.

Take C11A A37U C49G C60G C62G: the yeast fitness is ≤ 0.5.

As for C11A A21U U54G, the yeast fitness was ≤ 0.5.

For C11A C29G A65U G68A, the yeast fitness is ≤ 0.5.

Regarding C11A C27G U35A A43U, the yeast fitness was ≤ 0.5.

With C11A A37G A40G A43G G52C U59G, the yeast fitness is ≤ 0.5.

As to C11A A20U, the yeast fitness is 0.681.

For C11A A20G, the yeast fitness was 0.556.

Regarding C11A A15G C34G G52C C61U, the yeast fitness is ≤ 0.5.

For C11A C24G C30G A57U G68U, the yeast fitness is ≤ 0.5.

In the case of C11A C27U A36G C49A, the yeast fitness is ≤ 0.5.

With C11A A21C C31A C62U, the yeast fitness is ≤ 0.5.

For C11A A42U G44C U54A C62U A65G, the yeast fitness is ≤ 0.5.

Take C11A C27A C55U G63A G67C: the yeast fitness was ≤ 0.5.

Turning to C11A A14G C31G C34G, the yeast fitness is ≤ 0.5.

Consider C11A A15C U54C C66G, for which the yeast fitness is ≤ 0.5.

C11A A45C C55U: the yeast fitness turned out to be 0.517.

As for C11A C30G A45U A57G C60A, the yeast fitness is ≤ 0.5.

Consider C11A C31U A70U, for which the yeast fitness came to 0.629.

On to C11A C46U C62A A65C, for which the yeast fitness was ≤ 0.5.

Regarding C11A A37C C49G, the yeast fitness was ≤ 0.5.

Consider C11A C30G C31U U32C A42G G52A, for which the yeast fitness was ≤ 0.5.

Consider C11A A43U A45C U53C, for which the yeast fitness is ≤ 0.5.

C11A A43G U64A: the yeast fitness came out at 0.601.

Take C11A A15G C61U A65U: the yeast fitness was ≤ 0.5.

Turning to C11A C27U C49A, the yeast fitness came to 0.752.

With C11A A36G A43C, the yeast fitness was 0.58.

For C11A G12A G23A C33G A45C, the yeast fitness is ≤ 0.5.

For C11A A45C, the yeast fitness is 0.563.

Regarding C11A A15U A20C C34G, the yeast fitness was ≤ 0.5.

As for C11A A36G, the yeast fitness came out at 0.646.

C11A A36U: the yeast fitness was found to be 0.559.

In the case of C11A A20U C29U C33G C62A A70U, the yeast fitness was ≤ 0.5.

For the variant C11A A20C C24U C55G, the yeast fitness turned out to be 0.617.

On to C11A G25A U53A, for which the yeast fitness was ≤ 0.5.

Consider C11A C33U C60G, for which the yeast fitness was 0.531.

As for C11A C34U, the yeast fitness is 0.552.

As for C11A C27U G56C, the yeast fitness is ≤ 0.5.

In the case of C11A A36G C62U, the yeast fitness is 0.539.

As to C11A A14G C29U A65C, the yeast fitness was ≤ 0.5.

In the case of C11A C31A C61G A65C A70C, the yeast fitness was ≤ 0.5.

In the case of C11A A20U C61U, the yeast fitness is 0.558.

Turning to C11A A40G, the yeast fitness was 0.602.

As to C11A C33A A36C G63C C66G, the yeast fitness stood at 0.582.

With C11A A20U C33U C34U G48A C66U, the yeast fitness is 0.557.
